Measured values: ChEMBL document CHEMBL1275451, “In vitro susceptibilities of invasive isolates of Candida species: rapid increase in rates of fluconazole susceptible-dose dependent Candida glabrata isolates” (2008)
In brackets after ≈: the same amount, converted by molar mass. *1 amine or outer side, *2 acyl side, *3 side chain or, on linkers, in order; H or OH if unused. Where a SMILES comes first, the peptide text is derived from it. Bridges are numbered along the chain shown (N, C = ends). [ ]: non-standard residue; d: D form. The star is where a group is joined. hTyr(3S-OH,4S-OH,3'-OSO3H) = N[C@H](C(=O)O)[C@H](O)[C@@H](O)c1ccc(O)c(OS(=O)(=O)O)c1; Orn(4R-OH,5R-OH) = O=C([C@H](C[C@@H](O)[C@@H](O)N[*:3])N[*:1])[*:2]; Pro(3S-OH,4S-Me) = C[C@H]1CN[C@H](C(=O)O)[C@H]1O; X1 = CCCCCOc1ccc(-c2cc(-c3ccc(C(=O)*)cc3)no2)cc1; Gln(3R-OH) = NC(=O)C[C@@H](O)[C@H](N)C(=O)O; Hyp = O=C(O)[C@@H]1C[C@@H](O)CN1

Columns and labels:
Format in all cases: functional
[1] = system: Candida tropicalis; experiment: Antifungal activity against Candida tropicalis after 48 hrs by CLSI method
Outline: (§1)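 Broth microdilution MICs were run on invasive clinical Candida isolates under CLSI M27-A2, with incubation at 35°C for 48 h before reading. Control strains were C. parapsilosis ATCC 22019 and C. krusei ATCC 6258. MICs were interpreted under the same guideline to place isolates as susceptible, susceptible-dose dependent or resistant, reported as percentage of isolates per category, with MIC range, MIC50 and MIC90.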

[2] = system: Candida albicans; experiment: Antifungal activity against Candida albicans after 48 hrs by CLSI method
[3] = system: Nakaseomyces glabratus; experiment: Antifungal activity against Candida glabrata after 48 hrs by CLSI method
[4] = system: Candida parapsilosis; experiment: Antifungal activity against Candida parapsilosis after 48 hrs by CLSI method; settings: Lodderomyces parapsilosis; outline: as §1
[5] = system: Meyerozyma guilliermondii; experiment: Antifungal activity against Candida guilliermondii after 48 hrs by CLSI method
[6] = system: Pichia kudriavzevii; experiment: Antifungal activity against Candida krusei after 48 hrs by CLSI method
Outline: as §1, with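 “reading.” for “reading. Control strains were C. parapsilosis ATCC 22019 and C. krusei ATCC 6258.”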

[7] = system: Clavispora lusitaniae; experiment: Antifungal activity against Candida lusitaniae after 48 hrs by CLSI method
[8] = system: Candida albicans; experiment: Antifungal activity against Candida albicans assessed as susceptible isolates after 48 hrs by CLSI method; outline: as §1
[9] = system: Nakaseomyces glabratus; experiment: Antifungal activity against Candida glabrata assessed as susceptible isolates after 48 hrs by CLSI method; outline: as §1
[10] = system: Candida tropicalis; experiment: Antifungal activity against Candida tropicalis assessed as susceptible isolates after 48 hrs by CLSI method; outline: as §1
[11] = system: Candida parapsilosis; experiment: Antifungal activity against Candida parapsilosis assessed as susceptible isolates after 48 hrs by CLSI method; outline: as §1
[12] = system: Meyerozyma guilliermondii; experiment: Antifungal activity against Candida guilliermondii assessed as susceptible isolates after 48 hrs by CLSI method; outline: as §1
[13] = system: Pichia kudriavzevii; experiment: Antifungal activity against Candida krusei assessed as susceptible isolates after 48 hrs by CLSI method; outline: as §1
[14] = system: Clavispora lusitaniae; experiment: Antifungal activity against Candida lusitaniae assessed as susceptible isolates after 48 hrs by CLSI method; outline: as §1
[15] = system: Candida albicans; experiment: Antifungal activity against Candida albicans assessed as resistant isolates after 48 hrs by CLSI method; outline: as §1
[16] = system: Nakaseomyces glabratus; experiment: Antifungal activity against Candida glabrata assessed as resistant isolates after 48 hrs by CLSI method; outline: as §1
[17] = system: Candida tropicalis; experiment: Antifungal activity against Candida tropicalis assessed as resistant isolates after 48 hrs by CLSI method; outline: as §1
[18] = system: Candida parapsilosis; experiment: Antifungal activity against Candida parapsilosis assessed as resistant isolates after 48 hrs by CLSI method; outline: as §1
[19] = system: Pichia kudriavzevii; experiment: Antifungal activity against Candida krusei assessed as resistant isolates after 48 hrs by CLSI method; outline: as §1
[20] = system: Candida albicans; experiment: Antifungal activity against Candida albicans assessed as susceptible dose-dependent isolates after 48 hrs by CLSI method; outline: as §1
[21] = system: Nakaseomyces glabratus; experiment: Antifungal activity against Candida glabrata assessed as susceptible dose-dependent isolates after 48 hrs by CLSI method; outline: as §1
[22] = system: Candida tropicalis; experiment: Antifungal activity against Candida tropicalis assessed as susceptible dose-dependent isolates after 48 hrs by CLSI method; outline: as §1
[23] = system: Candida parapsilosis; experiment: Antifungal activity against Candida parapsilosis assessed as susceptible dose-dependent isolates after 48 hrs by CLSI method; outline: as §1
[24] = system: Meyerozyma guilliermondii; experiment: Antifungal activity against Candida guilliermondii assessed as susceptible dose-dependent isolates after 48 hrs by CLSI method; outline: as §1
[25] = system: Pichia kudriavzevii; experiment: Antifungal activity against Candida krusei assessed as susceptible dose-dependent isolates after 48 hrs by CLSI method; outline: as §1
[26] = system: Clavispora lusitaniae; experiment: Antifungal activity against Candida lusitaniae assessed as susceptible dose-dependent isolates after 48 hrs by CLSI method; outline: as §1
[27] = system: Meyerozyma guilliermondii; experiment: Antifungal activity against Candida guilliermondii assessed as resistant isolates after 48 hrs by CLSI method; outline: as §1
[28] = system: Clavispora lusitaniae; experiment: Antifungal activity against Candida lusitaniae assessed as resistant isolates after 48 hrs by CLSI method; outline: as §1

SMILES | MIC50 [1] [µg/mL] | MIC90 [1] [µg/mL] | MIC50 [2] [µg/mL] | MIC90 [2] [µg/mL] | MIC50 [3] [µg/mL] | MIC90 [3] [µg/mL] | MIC50 [4] [µg/mL] | MIC90 [4] [µg/mL] | MIC50 [5] [µg/mL] | MIC90 [5] [µg/mL] | MIC50 [6] [µg/mL] | MIC90 [6] [µg/mL] | MIC50 [7] [µg/mL] | MIC90 [7] [µg/mL] | Activity [8] [%] | Activity [9] [%] | Activity [10] [%] | Activity [11] [%] | Activity [12] [%] | MIC [2] [µg/mL] | also measured
CCC(C)n1ncn(-c2ccc(N3CCN(c4ccc(OCC5COC(Cn6cncn6)(c6ccc(Cl)cc6Cl)O5)cc4)CC3)cc2)c1=O (stereo not drawn) [ITRACONAZOLE] | 0.12 (≈ 0.17 µM) | 0.25 (≈ 0.354 µM) | 0.03 (≈ 0.0425 µM) | 0.03 (≈ 0.0425 µM) | 1 (≈ 1.42 µM) | 1 (≈ 1.42 µM) | 0.06 (≈ 0.085 µM) | 0.25 (≈ 0.354 µM) | 0.5 (≈ 0.709 µM) | 0.5 (≈ 0.709 µM) | 0.5 (≈ 0.709 µM) | 0.5 (≈ 0.709 µM) | 0.06 (≈ 0.085 µM) | 0.06 (≈ 0.085 µM) | 98 | 0 | 65 | 78 | 6 | – | Activity [13]: 0%; Activity [14]: 100%; Activity [15]: 0%; Activity [16]: 63%; Activity [17]: 0%; Activity [18]: 0%; Activity [19]: 10%; Activity [20]: 2%; Activity [21]: 37%; Activity [22]: 35%; Activity [23]: 22%; Activity [24]: 88%; Activity [25]: 90%; Activity [26]: 0%
CCCCCOc1ccc(-c2cc(-c3ccc(C(=O)N[C@H]4C[C@@H](O)[C@@H](O)NC(=O)[C@@H]5[C@@H](O)[C@@H](C)CN5C(=O)[C@H]([C@H](O)CC(N)=O)NC(=O)[C@H]([C@H](O)[C@@H](O)c5ccc(O)c(OS(=O)(=O)O)c5)NC(=O)[C@@H]5C[C@@H](O)CN5C(=O)[C@H]([C@@H](C)O)NC4=O)cc3)no2)cc1 [MICAFUNGIN] (X1-[Orn(4R-OH,5R-OH)]T[Hyp][hTyr(3S-OH,4S-OH,3'-OSO3H)][Gln(3R-OH)][Pro(3S-OH,4S-Me)]; lactam 1-C) | 0.06 (≈ 0.0472 µM) | 0.12 (≈ 0.0945 µM) | 0.007 (≈ 0.00551 µM) | 0.015 (≈ 0.0118 µM) | 0.06 (≈ 0.0472 µM) | 0.06 (≈ 0.0472 µM) | 2 (≈ 1.57 µM) | 2 (≈ 1.57 µM) | 1 (≈ 0.787 µM) | 1 (≈ 0.787 µM) | 0.25 (≈ 0.197 µM) | 0.5 (≈ 0.394 µM) | 0.25 (≈ 0.197 µM) | 0.25 (≈ 0.197 µM) | – | – | – | – | – | 0.007 (≈ 0.00551 µM) | MIC [1]: 0.06 µg/mL (≈ 0.0472 µM); MIC [6]: 0.25 µg/mL (≈ 0.197 µM)
CC[C@@H]([C@H](C)O)n1ncn(-c2ccc(N3CCN(c4ccc(OC[C@@H]5CO[C@@](Cn6cncn6)(c6ccc(F)cc6F)C5)cc4)CC3)cc2)c1=O [POSACONAZOLE] | 0.06 (≈ 0.0856 µM) | 0.25 (≈ 0.357 µM) | 0.015 (≈ 0.0214 µM) | 0.03 (≈ 0.0428 µM) | 0.5 (≈ 0.713 µM) | 0.5 (≈ 0.713 µM) | 0.03 (≈ 0.0428 µM) | 0.06 (≈ 0.0856 µM) | 0.12 (≈ 0.171 µM) | 0.25 (≈ 0.357 µM) | 0.25 (≈ 0.357 µM) | 0.25 (≈ 0.357 µM) | 0.03 (≈ 0.0428 µM) | 0.03 (≈ 0.0428 µM) | – | – | – | – | – | 0.015 (≈ 0.0214 µM) | MIC [4]: 0.03 µg/mL (≈ 0.0428 µM)
C[C@@H](c1ncncc1F)[C@](O)(Cn1cncn1)c1ccc(F)cc1F [VORICONAZOLE] | 0.12 (≈ 0.344 µM) | 0.12 (≈ 0.344 µM) | 0.015 (≈ 0.0429 µM) | 0.03 (≈ 0.0859 µM) | 0.5 (≈ 1.43 µM) | 1 (≈ 2.86 µM) | 0.03 (≈ 0.0859 µM) | 0.06 (≈ 0.172 µM) | 0.06 (≈ 0.172 µM) | 0.12 (≈ 0.344 µM) | 0.5 (≈ 1.43 µM) | 0.5 (≈ 1.43 µM) | 0.015 (≈ 0.0429 µM) | 0.015 (≈ 0.0429 µM) | 100 | 94 | 100 | 100 | 97 | 0.015 (≈ 0.0429 µM) | MIC [7]: 0.015 µg/mL (≈ 0.0429 µM); Activity [13]: 95%; Activity [14]: 100%; Activity [15]: 0%; Activity [16]: 4%; Activity [17]: 0%; Activity [18]: 0%; Activity [27]: 0%; Activity [19]: 3%; Activity [28]: 0%; Activity [20]: 0%; Activity [21]: 2%; Activity [22]: 0%; Activity [23]: 0%; Activity [24]: 3%; Activity [25]: 3%; Activity [26]: 0%
